Measured values: article PMC3692342 (International Journal of Nanomedicine, 2013)
Marks after values point to notes of the source that are not given here. Values belong to the molecule of their own block, whether it stands above or below them.

Experiments:
[1] = test system: WRL-68 cells; experiment: MTT cell viability assay on normal human hepatic cells; details: 24 hours, TQNLC concentration based on amount of TQ
Summary of the method: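 Human normal liver WRL-68 cells were grown in DMEM with 10% FBS, 100 units/mL penicillin and 0.1 mg/mL streptomycin at 37°C under 5% CO2. They were seeded at 1 × 10^5 cells/mL, held 24 h, then exposed to test compound for 24 h. MTT (2 mg/mL) was added for 1 h and A570 read. Viability is % of untreated absorbance; IC50 is the concentration giving 50% growth loss. Cisplatin served as positive control.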

[2] = test system: ethanol-induced ulcers; experiment: Ethanol-induced gastric ulcer in rats; assay type: in vivo, Sprague Dawley male rats
[3] = Pharmacokinetic study in rabbits; assay type: in vivo, New Zealand White rabbits
[4] = oral pretreatment 60 mg/Kg 1 h before ethanol
[5] = New Zealand White, rabbit, plasma, ip, 10 mg/kg
[6] = TQ in rabbits, single extravascular (IP) dose of TQNLC(20) 10 mg/kg, n = 3
[7] = oral pretreatment 20 mg/kg 1 h before ethanol

SMILES: N.N.[Cl][Pt][Cl] [cisplatin]
IC50 (concentration causing 50% loss of cell growth) [1]: 5.1 ± 0.28 µg/mL

AUC(0-inf) [3, 5]: 26822 ± 9.4 ng·h/mL
Cmax [3, 5]: 4810 ± 55.5 ng/mL
Tmax [3, 5]: 3.96 ± 0.19 h
half-life [3, 5]: 269.6 ± 0.9 min
CL (clearance) [3, 6]: 0.71 ± 0.031 L/h/kg
Vd (volume of distribution) [3, 6]: 4.32 ± 0.34 L/kg
SMILES: CC1=CC(=O)C(C(C)C)=CC1=O [Thymoquinone, thymoquinone]
I% (inhibition percentage of ulcer area) [2, 4]: 89.1%
Mucus (weight of gastric mucosa) [2, 4]: 3.24 ± 0.4^d
UA (ulcer area) [2, 4]: 112.4 ± 3.2^e mm^2
pH (gastric juice) [2, 4]: 6.5 ± 0.3^c

SMILES: COc1ccc2[nH]c([S+]([O-])Cc3ncc(C)c(OC)c3C)nc2c1 (stereo not shown) [Omeprazole]
PAS-positive mucus versus ulcer control group (in words) ([2]; oral 20 mg/kg, PAS staining): more PAS-positive mucus
Histopathology of stomach versus ulcer control group (in words) ([2]; oral 20 mg/kg, hematoxylin and eosin): improved
I% (inhibition percentage of ulcer area) [2, 7]: 80.8%
UA (ulcer area) [2, 7]: 183 ± 5.8^b mm^2
pH (gastric juice) ([2]; oral pretreatment 20 mg/kg 1 h before ethanol 5 mL/kg): 6.43 ± 0.2^b
